Measured values taken from ChEMBL document CHEMBL4359877, “Identification of benzothiazinones containing an oxime functional moiety as new anti-tuberculosis agents” (Eur J Med Chem, 2019).
Values after ≈ are worked out from the molar mass of the structure shown.

Columns and labels:
[1] = system: Mycobacterium tuberculosis; assay: Antimycobacterial activity against multidrug-resistant Mycobacterium tuberculosis isolate 16995 assessed as reduction in bacterial cell growth incubated for 7 days by microplate alamar blue assay; type: functional; details: isolate 16995, 168 h
Outline: (§1)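 MABA: H37Rv or clinical MDR isolates (resistant to INH and RFP, Beijing Chest Hospital patients) grown to late log phase in 7H9 with glycerol, Tween 80 and ADC, washed, filtered and frozen. Two-fold compound dilutions with 2 × 10⁵ CFU per well, 37 °C; Alamar blue plus Tween 80 added on day 7, fluorescence (ex 530/em 590) read after 16–24 h. MIC = lowest concentration giving ≥90% fluorescence reduction versus mean of bacterium-only controls; RIF and INH as positive controls.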

[2] = system: Mycobacterium tuberculosis; assay: Antimycobacterial activity against multidrug-resistant Mycobacterium tuberculosis isolate 16833 assessed as reduction in bacterial cell growth incubated for 7 days by microplate alamar blue assay; type: functional; details: isolate 16833, 168 h; outline: as §1

SMILES: CCO/N=C(\C)CN1CCN(c2nc(=O)c3cc(C(F)(F)F)cc([N+](=O)[O-])c3s2)CC1
- MIC90 [1]: 0.01 µg/mL (≈ 0.0218 µM)
- MIC90 [2]: < 0.016 µg/mL

SMILES: C/C(CN1CCN(c2nc(=O)c3cc(C(F)(F)F)cc([N+](=O)[O-])c3s2)CC1)=N\OCc1ccccc1
- MIC90 [1]: 0.01 µg/mL (≈ 0.0192 µM)
- MIC90 [2]: < 0.016 µg/mL

SMILES: CCON=C1CCC(CN2CCN(c3nc(=O)c4cc(C(F)(F)F)cc([N+](=O)[O-])c4s3)[C@@H](C)C2)CC1 (some centres undefined)
- MIC90 [1]: < 0.016 µg/mL
- MIC90 [2]: < 0.016 µg/mL

SMILES: CON=C1CCC(CN2CCN(c3nc(=O)c4cc(C(F)(F)F)cc([N+](=O)[O-])c4s3)C[C@@H]2C)CC1 (some centres undefined)
- MIC90 [1]: < 0.016 µg/mL
- MIC90 [2]: < 0.016 µg/mL

SMILES: CO/N=C(\C)CCN1CCN(c2nc(=O)c3cc(C(F)(F)F)cc([N+](=O)[O-])c3s2)CC1
- MIC90 [1]: < 0.016 µg/mL
- MIC90 [2]: 0.017 µg/mL (≈ 0.037 µM)

SMILES: CON=C1CCC(CN2CCN(c3nc(=O)c4cc(C(F)(F)F)cc([N+](=O)[O-])c4s3)C[C@H]2C)CC1 (some centres undefined)
- MIC90 [1]: < 0.016 µg/mL
- MIC90 [2]: < 0.016 µg/mL

SMILES: CON=C1CCC(CN2CCN(c3nc(=O)c4cc(C(F)(F)F)cc([N+](=O)[O-])c4s3)[C@@H](C)C2)CC1 (some centres undefined)
- MIC90 [1]: < 0.016 µg/mL
- MIC90 [2]: < 0.016 µg/mL

SMILES: CCON=C1CCC(CN2CCN(c3nc(=O)c4cc(C(F)(F)F)cc([N+](=O)[O-])c4s3)C[C@H]2C)CC1 (some centres undefined)
- MIC90 [1]: < 0.016 µg/mL
- MIC90 [2]: < 0.016 µg/mL

SMILES: CON=C1CCC(CN2CCN(c3nc(=O)c4cc(C(F)(F)F)cc([N+](=O)[O-])c4s3)CC2)CC1 (centres undefined)
- MIC90 [1]: < 0.016 µg/mL
- MIC90 [2]: < 0.016 µg/mL

SMILES: CCON=C1CCC(CN2CCN(c3nc(=O)c4cc(C(F)(F)F)cc([N+](=O)[O-])c4s3)C[C@@H]2C)CC1 (some centres undefined)
- MIC90 [1]: < 0.016 µg/mL
- MIC90 [2]: < 0.016 µg/mL

SMILES: CCON=C1CCC(CN2C(C)CN(c3nc(=O)c4cc(C(F)(F)F)cc([N+](=O)[O-])c4s3)CC2C)CC1 (centres undefined)
- MIC90 [1]: < 0.016 µg/mL
- MIC90 [2]: < 0.016 µg/mL

SMILES: CCO/N=C(\C)CCN1CCN(c2nc(=O)c3cc(C(F)(F)F)cc([N+](=O)[O-])c3s2)CC1
- MIC90 [1]: < 0.016 µg/mL
- MIC90 [2]: < 0.016 µg/mL

SMILES: CCON=C1CCC(CN2CCN(c3nc(=O)c4cc(C(F)(F)F)cc([N+](=O)[O-])c4s3)[C@H](C)C2)CC1 (some centres undefined)
- MIC90 [1]: < 0.016 µg/mL
- MIC90 [2]: < 0.016 µg/mL

SMILES: CCON=C1CC(CN2CCN(c3nc(=O)c4cc(C(F)(F)F)cc([N+](=O)[O-])c4s3)CC2)C1 (centres undefined)
- MIC90 [1]: < 0.016 µg/mL
- MIC90 [2]: < 0.016 µg/mL

SMILES: CCON=C1CCC(CN2CCN(c3nc(=O)c4cc(C(F)(F)F)cc([N+](=O)[O-])c4s3)CC2C)CC1 (centres undefined)
- MIC90 [1]: < 0.016 µg/mL
- MIC90 [2]: < 0.016 µg/mL

SMILES: CON=C1CCC(CN2CCN(c3nc(=O)c4cc(C(F)(F)F)cc([N+](=O)[O-])c4s3)CC2C)CC1 (centres undefined)
- MIC90 [1]: < 0.016 µg/mL
- MIC90 [2]: < 0.016 µg/mL

SMILES: CCON=C1CCC(CN2CCN(c3nc(=O)c4cc(C(F)(F)F)cc([N+](=O)[O-])c4s3)CC2)CC1 (centres undefined)
- MIC90 [1]: < 0.016 µg/mL
- MIC90 [2]: < 0.016 µg/mL

SMILES: C/C(CCN1CCN(c2nc(=O)c3cc(C(F)(F)F)cc([N+](=O)[O-])c3s2)CC1)=N\OCc1ccccc1
- MIC90 [1]: < 0.016 µg/mL
- MIC90 [2]: < 0.016 µg/mL

SMILES: CON=C1CCC(CN2C(C)CN(c3nc(=O)c4cc(C(F)(F)F)cc([N+](=O)[O-])c4s3)CC2C)CC1 (centres undefined)
- MIC90 [1]: < 0.016 µg/mL
- MIC90 [2]: < 0.016 µg/mL

SMILES: NNC(=O)c1ccncc1 [ISONIAZID]
- MIC90 [1]: > 40 µg/mL
- MIC90 [2]: > 40 µg/mL

SMILES: O=c1nc(N2CCN(CC3CCCCC3)CC2)sc2c([N+](=O)[O-])cc(C(F)(F)F)cc12 [MACOZINONE]
- MIC90 [1]: < 0.016 µg/mL
- MIC90 [2]: < 0.016 µg/mL

SMILES: CO[C@H]1/C=C/O[C@@]2(C)Oc3c(C)c(O)c4c(O)c(c(/C=N/N5CCN(C)CC5)c(O)c4c3C2=O)NC(=O)/C(C)=C\C=C\[C@H](C)[C@H](O)[C@@H](C)[C@@H](O)[C@@H](C)[C@H](OC(C)=O)[C@@H]1C [RIFAMPIN]
- MIC90 [1]: > 40 µg/mL
- MIC90 [2]: > 40 µg/mL
